{"source": "ChEMBL document CHEMBL4152223", "about": "(Eur J Med Chem, 2018)", "key": {"Mycobacterium avium [1]": {"tested_on": "Mycobacterium avium", "assay": "Antimycobacterial activity against INH/RIF/OFX resistant Mycobacterium avium 330/88 after 21 days", "type": "functional", "settings": "330/88, 504 h"}, "Mycobacterium kansasii [2]": {"tested_on": "Mycobacterium kansasii", "assay": "Antimycobacterial activity against Mycobacterium kansasii 6509/96 after 7 days", "type": "functional", "settings": "6509/96, 168 h"}, "Mycobacterium kansasii [3]": {"tested_on": "Mycobacterium kansasii", "assay": "Antimycobacterial activity against Mycobacterium kansasii 6509/96 after 21 days", "type": "functional", "settings": "6509/96, 504 h"}, "[4]": {"tested_on": "Mycobacterium tuberculosis", "assay": "Antimycobacterial activity against Mycobacterium tuberculosis H37Rv after 21 days", "type": "functional", "settings": "504 h"}, "Mycobacterium kansasii [5]": {"tested_on": "Mycobacterium kansasii", "assay": "Antimycobacterial activity against Mycobacterium kansasii 6509/96 after 14 days", "type": "functional", "settings": "6509/96, 336 h"}, "Mycobacterium kansasii [6]": {"tested_on": "Mycobacterium kansasii", "assay": "Antimycobacterial activity against Mycobacterium kansasii 235/80 after 21 days", "type": "functional", "settings": "235/80, 504 h"}, "[7]": {"tested_on": "Mycobacterium tuberculosis", "assay": "Antimycobacterial activity against Mycobacterium tuberculosis H37Rv after 14 days", "type": "functional", "settings": "336 h"}, "Mycobacterium kansasii [8]": {"tested_on": "Mycobacterium kansasii", "assay": "Antimycobacterial activity against Mycobacterium kansasii 235/80 after 7 days", "type": "functional", "settings": "235/80, 168 h"}, "Mycobacterium kansasii [9]": {"tested_on": "Mycobacterium kansasii", "assay": "Antimycobacterial activity against Mycobacterium kansasii 235/80 after 14 days", "type": "functional", "settings": "235/80, 336 h"}, "Mycobacterium avium [10]": {"tested_on": "Mycobacterium avium", "assay": "Antimycobacterial activity against INH/RIF/OFX resistant Mycobacterium avium 330/88 after 14 days", "type": "functional", "settings": "330/88, 336 h"}, "HepG2": {"tested_on": "HepG2", "assay": "Cytotoxicity against human HepG2 cells assessed as reduction in cell viability by MTS assay", "type": "cell-based", "summary_of_the_method": "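HepG2 human hepatocellular carcinoma cells (passage 2-4) were cultured in Eagle's MEM with 10% FBS, 1% L-glutamine and non-essential amino acids. Compounds were dissolved in DMSO and tested in triplicate at eight concentrations. Viability was read by colorimetric MTS tetrazolium reduction. Controls were 100% viability and 0% viability (10% DMSO). IC50 is the concentration reducing viability to 50% of control.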"}, "[11]": {"assay": "Selectivity index, ratio of IC50 for human HepG2 cells to MIC for Mycobacterium tuberculosis H37Rv after 14 days", "type": "toxicity", "settings": "read-out: Selectivity Index", "summary_of_the_method": "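SI is calculated as HepG2 IC50 divided by MIC. HepG2 cells (passage 2-4) were grown in EMEM with 10% FBS, L-glutamine and non-essential amino acids. Compounds in DMSO were tested in triplicate at eight concentrations, and viability was read by MTS tetrazolium reduction. IC50 is the concentration reducing viability to 50% of control. 10% DMSO served as the 0% viability control.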"}}}
{"smiles": "CCCCCCCCCCCCCCCCCCNc1nnc(-c2ccncc2)o1", "values": [{"measurement": "MIC", "setting": "Mycobacterium avium [1]", "result": 500, "unit": "µM"}, {"measurement": "MIC", "setting": "Mycobacterium kansasii [2]", "result": 250, "unit": "µM"}, {"measurement": "MIC", "setting": "Mycobacterium kansasii [3]", "result": 500, "unit": "µM"}, {"measurement": "MIC", "setting": "[4]", "result": 250, "unit": "µM"}, {"measurement": "MIC", "setting": "Mycobacterium kansasii [5]", "result": 500, "unit": "µM"}, {"measurement": "MIC", "setting": "Mycobacterium kansasii [6]", "result": 250, "unit": "µM"}, {"measurement": "MIC", "setting": "[7]", "result": 125, "unit": "µM"}, {"measurement": "MIC", "setting": "Mycobacterium kansasii [8]", "result": 250, "unit": "µM"}, {"measurement": "MIC", "setting": "Mycobacterium kansasii [9]", "result": 250, "unit": "µM"}, {"measurement": "MIC", "setting": "Mycobacterium avium [10]", "result": 500, "unit": "µM"}]}
{"smiles": "CCCCCCCCNC(=O)NNC(=O)c1ccncc1", "values": [{"measurement": "MIC", "setting": "Mycobacterium avium [1]", "result": 250, "unit": "µM"}, {"measurement": "MIC", "setting": "Mycobacterium kansasii [2]", "result": 62.5, "unit": "µM"}, {"measurement": "MIC", "setting": "Mycobacterium kansasii [3]", "result": 250, "unit": "µM"}, {"measurement": "MIC", "setting": "[4]", "result": 125, "unit": "µM"}, {"measurement": "IC50", "setting": "HepG2", "result": "> 500", "unit": "µM"}, {"measurement": "MIC", "setting": "Mycobacterium kansasii [5]", "result": 125, "unit": "µM"}, {"measurement": "MIC", "setting": "Mycobacterium kansasii [6]", "result": 125, "unit": "µM"}, {"measurement": "MIC", "setting": "[7]", "result": 62.5, "unit": "µM"}, {"measurement": "MIC", "setting": "Mycobacterium kansasii [8]", "result": 32, "unit": "µM"}, {"measurement": "MIC", "setting": "Mycobacterium kansasii [9]", "result": 62.5, "unit": "µM"}, {"measurement": "MIC", "setting": "Mycobacterium avium [10]", "result": 250, "unit": "µM"}]}
{"smiles": "CCCCCCCCCCNc1nnc(-c2ccncc2)o1", "values": [{"measurement": "MIC", "setting": "Mycobacterium avium [1]", "result": 62.5, "unit": "µM"}, {"measurement": "MIC", "setting": "Mycobacterium kansasii [2]", "result": 16, "unit": "µM"}, {"measurement": "MIC", "setting": "Mycobacterium kansasii [3]", "result": 16, "unit": "µM"}, {"measurement": "MIC", "setting": "[4]", "result": 16, "unit": "µM"}, {"measurement": "IC50", "setting": "HepG2", "result": "> 50", "unit": "µM"}, {"measurement": "MIC", "setting": "Mycobacterium kansasii [5]", "result": 16, "unit": "µM"}, {"measurement": "MIC", "setting": "Mycobacterium kansasii [6]", "result": 16, "unit": "µM"}, {"measurement": "MIC", "setting": "[7]", "result": 16, "unit": "µM"}, {"measurement": "MIC", "setting": "Mycobacterium kansasii [8]", "result": 8, "unit": "µM"}, {"measurement": "MIC", "setting": "Mycobacterium kansasii [9]", "result": 16, "unit": "µM"}, {"measurement": "MIC", "setting": "Mycobacterium avium [10]", "result": 32, "unit": "µM"}]}
{"smiles": "CCNc1nnc(-c2ccncc2)o1", "values": [{"measurement": "MIC", "setting": "Mycobacterium avium [1]", "result": "> 1000", "unit": "µM"}, {"measurement": "MIC", "setting": "Mycobacterium kansasii [2]", "result": 1000, "unit": "µM"}, {"measurement": "MIC", "setting": "Mycobacterium kansasii [3]", "result": "> 1000", "unit": "µM"}, {"measurement": "MIC", "setting": "[4]", "result": "> 1000", "unit": "µM"}, {"measurement": "MIC", "setting": "Mycobacterium kansasii [5]", "result": "> 1000", "unit": "µM"}, {"measurement": "MIC", "setting": "Mycobacterium kansasii [6]", "result": "> 1000", "unit": "µM"}, {"measurement": "MIC", "setting": "[7]", "result": "> 1000", "unit": "µM"}, {"measurement": "MIC", "setting": "Mycobacterium kansasii [8]", "result": 1000, "unit": "µM"}, {"measurement": "MIC", "setting": "Mycobacterium kansasii [9]", "result": "> 1000", "unit": "µM"}, {"measurement": "MIC", "setting": "Mycobacterium avium [10]", "result": "> 1000", "unit": "µM"}]}
{"smiles": "CCCCCCCCCCCCCNC(=O)NNC(=O)c1ccncc1", "values": [{"measurement": "MIC", "setting": "Mycobacterium avium [1]", "result": 125, "unit": "µM"}, {"measurement": "MIC", "setting": "Mycobacterium kansasii [2]", "result": 32, "unit": "µM"}, {"measurement": "MIC", "setting": "Mycobacterium kansasii [3]", "result": 62.5, "unit": "µM"}, {"measurement": "MIC", "setting": "[4]", "result": 62.5, "unit": "µM"}, {"measurement": "IC50", "setting": "HepG2", "result": "> 100", "unit": "µM"}, {"measurement": "MIC", "setting": "Mycobacterium kansasii [5]", "result": 62.5, "unit": "µM"}, {"measurement": "MIC", "setting": "Mycobacterium kansasii [6]", "result": 62.5, "unit": "µM"}, {"measurement": "MIC", "setting": "[7]", "result": 32, "unit": "µM"}, {"measurement": "MIC", "setting": "Mycobacterium kansasii [8]", "result": 16, "unit": "µM"}, {"measurement": "MIC", "setting": "Mycobacterium kansasii [9]", "result": 32, "unit": "µM"}, {"measurement": "MIC", "setting": "Mycobacterium avium [10]", "result": 125, "unit": "µM"}]}
{"smiles": "CCCCCCNC(=O)NNC(=O)c1ccncc1", "values": [{"measurement": "MIC", "setting": "Mycobacterium avium [1]", "result": 500, "unit": "µM"}, {"measurement": "MIC", "setting": "Mycobacterium kansasii [2]", "result": 250, "unit": "µM"}, {"measurement": "MIC", "setting": "Mycobacterium kansasii [3]", "result": 500, "unit": "µM"}, {"measurement": "MIC", "setting": "[4]", "result": 32, "unit": "µM"}, {"measurement": "IC50", "setting": "HepG2", "result": "> 1000", "unit": "µM"}, {"measurement": "MIC", "setting": "Mycobacterium kansasii [5]", "result": 500, "unit": "µM"}, {"measurement": "selectivity ratio at 336 h", "setting": "[11]", "result": "> 31.3"}, {"measurement": "MIC", "setting": "Mycobacterium kansasii [6]", "result": 250, "unit": "µM"}, {"measurement": "MIC", "setting": "[7]", "result": 32, "unit": "µM"}, {"measurement": "MIC", "setting": "Mycobacterium kansasii [8]", "result": 250, "unit": "µM"}, {"measurement": "MIC", "setting": "Mycobacterium kansasii [9]", "result": 250, "unit": "µM"}, {"measurement": "MIC", "setting": "Mycobacterium avium [10]", "result": 500, "unit": "µM"}]}
{"smiles": "CCCCCCNc1nnc(-c2ccncc2)o1", "values": [{"measurement": "MIC", "setting": "Mycobacterium avium [1]", "result": 500, "unit": "µM"}, {"measurement": "MIC", "setting": "Mycobacterium kansasii [2]", "result": 125, "unit": "µM"}, {"measurement": "MIC", "setting": "Mycobacterium kansasii [3]", "result": 500, "unit": "µM"}, {"measurement": "MIC", "setting": "[4]", "result": 250, "unit": "µM"}, {"measurement": "MIC", "setting": "Mycobacterium kansasii [5]", "result": 250, "unit": "µM"}, {"measurement": "MIC", "setting": "Mycobacterium kansasii [6]", "result": 500, "unit": "µM"}, {"measurement": "MIC", "setting": "[7]", "result": 250, "unit": "µM"}, {"measurement": "MIC", "setting": "Mycobacterium kansasii [8]", "result": 250, "unit": "µM"}, {"measurement": "MIC", "setting": "Mycobacterium kansasii [9]", "result": 500, "unit": "µM"}, {"measurement": "MIC", "setting": "Mycobacterium avium [10]", "result": 500, "unit": "µM"}]}
